# Experimental data published in PubChem BioAssay.
# The source made the active and inactive calls.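 The calls were made as follows, unless noted: active = viability at or below 10% of carrier control in both of two separate runs; inconclusive = viability at or below 10% in only one of the two runs; inactive = the rest.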
# Tests used:
# [1] = reducers of endogenous Her2 protein level, primary screen, SKBR3 breast tumor cells, AlphaScreen, ATP viability (AID 461;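 active = Her2 level under about 52% in both replicate screens, with viability over 70% of control, limit read from the data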;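 as to Her2 level: lower value means less Her2 protein in the cells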;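 as to viability: percent of carrier control wells set as 100% viability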); conditions: 18-24 h, measured here: SKBR3 viability, ATP luminescence, at 10 µM
# [2] = molecular target: Receptor tyrosine-protein kinase erbB-2 (Homo sapiens) (UniProt P04626); assay: as above; conditions: 18-24 h, at 10 µM, stronger effect = lower value
# Sequence of Receptor tyrosine-protein kinase erbB-2 (Homo sapiens) (P04626 whole entry, looked up): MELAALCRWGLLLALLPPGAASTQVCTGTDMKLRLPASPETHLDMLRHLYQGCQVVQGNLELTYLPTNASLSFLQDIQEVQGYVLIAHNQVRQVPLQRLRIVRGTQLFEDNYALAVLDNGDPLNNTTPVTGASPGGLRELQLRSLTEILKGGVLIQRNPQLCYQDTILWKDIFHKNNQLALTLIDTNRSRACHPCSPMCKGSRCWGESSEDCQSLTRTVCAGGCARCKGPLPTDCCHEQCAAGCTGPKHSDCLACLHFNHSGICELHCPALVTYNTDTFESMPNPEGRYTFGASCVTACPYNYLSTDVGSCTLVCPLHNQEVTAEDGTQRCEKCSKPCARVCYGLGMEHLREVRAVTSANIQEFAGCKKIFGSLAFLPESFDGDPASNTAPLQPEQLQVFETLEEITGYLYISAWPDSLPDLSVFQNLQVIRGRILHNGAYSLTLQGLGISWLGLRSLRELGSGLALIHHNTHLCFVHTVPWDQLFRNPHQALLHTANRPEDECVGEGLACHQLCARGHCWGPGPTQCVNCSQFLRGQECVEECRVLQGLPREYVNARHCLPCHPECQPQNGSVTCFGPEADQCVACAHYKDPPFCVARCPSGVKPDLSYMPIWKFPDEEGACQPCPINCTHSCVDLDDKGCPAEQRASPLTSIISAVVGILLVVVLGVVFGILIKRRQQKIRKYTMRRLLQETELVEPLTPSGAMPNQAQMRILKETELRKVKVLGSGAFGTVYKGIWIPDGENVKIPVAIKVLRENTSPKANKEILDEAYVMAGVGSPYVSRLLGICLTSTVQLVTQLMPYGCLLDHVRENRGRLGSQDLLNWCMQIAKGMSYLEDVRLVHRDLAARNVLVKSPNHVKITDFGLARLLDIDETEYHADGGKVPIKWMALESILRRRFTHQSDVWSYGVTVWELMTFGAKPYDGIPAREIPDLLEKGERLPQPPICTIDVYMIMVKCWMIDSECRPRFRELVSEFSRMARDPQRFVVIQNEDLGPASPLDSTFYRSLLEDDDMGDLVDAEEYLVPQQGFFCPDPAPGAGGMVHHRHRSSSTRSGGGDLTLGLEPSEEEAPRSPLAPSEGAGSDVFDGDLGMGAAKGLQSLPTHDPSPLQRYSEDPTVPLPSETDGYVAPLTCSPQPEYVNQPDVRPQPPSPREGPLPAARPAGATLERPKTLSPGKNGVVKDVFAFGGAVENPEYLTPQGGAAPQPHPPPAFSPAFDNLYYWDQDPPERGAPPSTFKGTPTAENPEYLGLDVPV
# [3] = SK-BR-3 cell growth inhibitors, pilot screen, 24 h, human (AID 572); conditions: SK-BR-3 viability, CellTiter-Glo luminescence, at 10 µM, stronger effect = lower value;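 also: compound exposure lasted between 18 and 24 h rather than exactly 24 h; 100% = carrier-treated control wells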
# [4] = HUVEC growth inhibition – cell-based, human, primary screen (AID 575;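 active = viability at or below 30% in both replicate assays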;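 also: 100% = median of untreated cell wells with 0.1% DMSO on each plate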); conditions: HUVEC proliferation, CellTiter-Glo luminescence, 72 h; at 10 µM; stronger effect = lower value
# In short: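 material = primary HUVEC, no more than 12 passages | input = 1250 cells per well | controls = vehicle and MePR control wells | measured by = CTG luminescence | times = 72 h compound incubation | format = collagen-coated 384-well format | read-out = % viability vs DMSO wells | doses = single 10 µM dose, 0.1% DMSO, from 5x medium stock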
# [5] = growth inhibitors of H69AR lung tumor, primary screen, human, duplicate replicates (AID 580;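 active = viability at or under a set limit in both replicates, limit being median viability minus 3 SD, cut at about 48% in these data, passing the limit was not always enough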;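 also: 100% = mean luminescence of untreated wells and 0% = no signal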); conditions: H69AR lung tumor cells viability, ATP luminescence, 72 h; at 10 µM; stronger effect = lower value
# [6] = reversal of MRP1-mediated doxorubicin resistance, pilot screen, H69AR cells, doxorubicin co-treatment (AID 601;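 active = viability loss from added drug above about 55%, and viability with drug at most 40%, in both replicates, limit read from the data, passing the limit was not always enough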); conditions: CellTiter-Glo, 72 h, at 10 µM; for differential viability (reversal): stronger effect = higher value
# [7] = 384-well plate pilot, post-Golgi transport modulator project, inhibition of yeast transport mutant growth (AID 636; in the data active = inhibition above about 31%); conditions: absorbance 615 nm, about 18 h, stronger effect = higher value
# [8] = growth suppression of yeast trafficking mutant, preliminary HTS, modulators of trafficking downstream of Golgi apparatus project, 1536-format plate, OD 615 nm (AID 637; in the data active = inhibition above about 30%); conditions: yeast transport mutant growth, absorbance 615 nm, 18 h; stronger effect = higher value
# [9] = H69AR cells + 2 uM doxorubicin, measured here: viability with 2 uM doxorubicin, stronger effect = lower value
# [10] = H69AR cells, compound alone cytotoxicity
SMILES,viability [1] [%],Her2 level [2],viability [3],viability [4],viability [5],differential viability (reversal) ([6]; H69AR cells + 2 uM doxorubicin),"viability [6, 9] [%]","viability [6, 10] [%]",inhibition [7],inhibition [8]
Nc1c(N2CCCCC2)c(=O)[nH]c(=O)n1-c1ccccc1,105,139% (inactive),105% (inactive),102% (inactive),109% (inactive),13.9% (inactive),95.3,109,-2.86% (inactive),-4.33% (inactive)
Cn1cccc1Cc1nnc(SCC(=O)Nc2ccccc2F)n1CCc1ccccc1,78.5,91% (inactive),78.5% (inactive),89.4% (inactive),83.7% (inactive),1.68% (inactive),82.1,83.7,1.15% (inactive),2.67% (inactive)
CCCn1c(SCC(=O)Nc2nnc(-c3ccccc3)s2)nnc1-c1ccccn1,98.5,112% (inactive),98.5% (inactive),84.6% (inactive),102% (inactive),5.49% (inactive),96.8,102,-2.7% (inactive),25% (inactive)
O=C1CC(c2ccsc2)c2cc3c(cc2N1)OCCO3 (stereo not given),103,98.5% (inactive),103% (inactive),67.6% (inactive),26.9% (active),-33.3% (inactive),60.2,26.9,-2.93% (inactive),-5.25% (inactive)
Cn1c(NCc2cccc(Br)c2)nc2ccccc21,87,86.5% (inactive),87% (inactive),83.7% (inactive),81.1% (inactive),7.16% (inactive),73.9,81.1,-4.27% (inactive),-3.87% (inactive)
CC(=O)c1c(C)[nH]c(C(=O)NCc2cccs2)c1C,97,90% (inactive),97% (inactive),93.8% (inactive),94.9% (inactive),11.2% (inactive),83.7,94.9,0.39% (inactive),-1.45% (inactive)
COc1ccccc1NS(=O)(=O)c1ccc(OC)c(OC)c1,86,85% (inactive),86% (inactive),91.6% (inactive),99.8% (inactive),-3.15% (inactive),103,99.8,-6.62% (inactive),6.56% (inactive)
COc1ccc(CCNc2oc(-c3ccco3)nc2C#N)cc1,95,81.5% (inactive),95% (inactive),96.7% (inactive),94.6% (inactive),-3.7% (inactive),98.3,94.6,-3.07% (inactive),3.93% (inactive)
CCCCOc1ccc(-c2ncc(C(=O)OCC)c(N)n2)cc1,89.5,88% (inactive),89.5% (inactive),103% (inactive),90% (inactive),8.43% (inactive),81.5,90,-6.8% (inactive),-6.03% (inactive)
Cc1ccccc1-c1nc2ccccc2c(=O)n1C1CCS(=O)(=O)C1 (stereo not given),96.5,91.5% (inactive),96.5% (inactive),108% (inactive),90.3% (inactive),-9.98% (inactive),100,90.3,0.26% (inactive),0.97% (inactive)
CS(=O)(=O)N(CC(=O)Nc1cccc(F)c1)Cc1ccccc1,78.5,87.5% (inactive),78.5% (inactive),87.5% (inactive),103% (inactive),13.1% (inactive),90,103,-3.78% (inactive),2.3% (inactive)
COc1ccc(N2C(=O)C3C4C=CC(C4)C3C2=O)nn1 (stereo not given),104,106% (inactive),104% (inactive),99.6% (inactive),99.2% (inactive),17.4% (inactive),81.8,99.2,-0.91% (inactive),-4.59% (inactive)
COC(=O)c1cc(Oc2ccc(C(=O)OC)cc2N)cc(C(=O)OC)c1,95,100% (inactive),95% (inactive),99.1% (inactive),96.5% (inactive),-2.62% (inactive),99.2,96.5,-1.32% (inactive),-5.82% (inactive)
CN(C)S(=O)(=O)c1ccc(S(=O)(=O)N(Cc2ccco2)Cc2ccccc2Cl)cc1,93,93% (inactive),93% (inactive),100% (inactive),95.8% (inactive),7.62% (inactive),88.2,95.8,-9.18% (inactive),-2.7% (inactive)
CCOc1ccccc1N1CCN(c2nc3ccccc3nc2C(C#N)C(=O)OC)CC1 (stereo not given),74,78% (inactive),74% (inactive),71.7% (inactive),83.9% (inactive),-4.64% (inactive),88.5,83.9,1.45% (inactive),-2.1% (inactive)
COc1ccc(C(C(C(=O)c2cccs2)N2CCOCC2)N2CCOCC2)cc1OC (stereo not given),102,112% (inactive),102% (inactive),84.3% (inactive),102% (inactive),4.94% (inactive),96.6,102,-1.97% (inactive),0% (inactive)

SMILES,viability [1] [%],Her2 level [2],viability [3],viability [4],viability [5],differential viability (reversal) ([6]; H69AR cells + 2 uM doxorubicin),"viability [6, 9] [%]","viability [6, 10] [%]",inhibition [7],inhibition [8]
CN(CC(O)COc1ccc(OCC(O)CN(C)C2CCCCC2)cc1)C1CCCCC1 (stereo not given),88,82% (inactive),88% (inactive),65.5% (inactive),89.9% (inactive),10.4% (inactive),79.5,89.9,-5.66% (inactive),4.6% (inactive)
CCOC(=O)C1CCN(c2c(NC3CCCCCCC3)c(=O)c2=O)CC1,90,112% (inactive),90% (inactive),92.2% (inactive),79.7% (inactive),8.71% (inactive),71,79.7,0.64% (inactive),0.5% (inactive)
COC(=O)[C@H](CCSC)NC(=O)Nc1cc(C)ccc1C,124,89% (inactive),124% (inactive),84.1% (inactive),82.2% (inactive),-7.82% (inactive),90,82.2,-6.22% (inactive),5.71% (inactive)
CC1Cc2ccccc2N1C(=O)c1cccnc1 (stereo not given),121,91.5% (inactive),121% (inactive),92.8% (inactive),98.1% (inactive),2.02% (inactive),96,98.1,-2.21% (inactive),-0.16% (inactive)
CCS(=O)(=O)N1CCC(C(=O)NC2CCCCC2)CC1,113,99% (inactive),113% (inactive),92.7% (inactive),97.4% (inactive),11.3% (inactive),86.1,97.4,1.84% (inactive),3.28% (inactive)
CCOC(=O)CSc1nc2ccccc2c(=O)n1NC(=O)c1ccccc1,120,78% (inactive),120% (inactive),86.6% (inactive),87.4% (inactive),7% (inactive),80.4,87.4,-3.29% (inactive),-1.75% (inactive)
COc1ccc(C2C=C(c3ccccc3)Nc3ncnn32)cc1 (stereo not given),92.5,94.5% (inactive),92.5% (inactive),110% (inactive),101% (inactive),1.29% (inactive),100,101,-3.65% (inactive),3.65% (inactive)
COc1cccc(CN=CC2=C(O)CC(C)(C)CC2=O)c1OC,106,114% (inactive),106% (inactive),101% (inactive),100% (inactive),-0.91% (inactive),101,100,-1.69% (inactive),-7.54% (inactive)
Cc1cc(C)cc(-n2ccnc2SCC(=O)Nc2ccc3c(c2)OCCO3)c1,119,93.5% (inactive),119% (inactive),90.7% (inactive),99.3% (inactive),8.09% (inactive),91.2,99.3,-6.05% (inactive),-0.91% (inactive)
CCCn1c(SCC(=O)NC(C)(C)C)nnc1C(C)C,110,79.5% (inactive),110% (inactive),95.9% (inactive),93% (inactive),3.9% (inactive),89.1,93,-4.32% (inactive),17.6% (inactive)
Cc1cc(=O)oc(C)c1C(=O)O,102,118% (inactive),102% (inactive),97.1% (inactive),92% (inactive),7.3% (inactive),84.7,92,-6.1% (inactive),9.34% (inactive)
CC1CCCN(C(=O)CN2CCN(C(=O)c3ccco3)CC2)C1 (stereo not given),95.5,89.5% (inactive),95.5% (inactive),91.2% (inactive),93.2% (inactive),11.7% (inactive),81.6,93.2,-4.13% (inactive),-1.8% (inactive)
CN(CC(=O)N1CCN(C2CCCCC2)CC1)S(=O)(=O)c1cccc2nsnc12,88,83% (inactive),88% (inactive),107% (inactive),97.2% (inactive),5.6% (inactive),91.5,97.2,-4.53% (inactive),6.23% (inactive)
Fc1ccc(-c2nnc(CN3CCN(c4ncc(C(F)(F)F)cc4Cl)CC3)o2)cc1,104,87% (inactive),104% (inactive),63.4% (inactive),90.5% (inactive),-0.76% (inactive),91.3,90.5,-1.43% (inactive),3.61% (inactive)
CCOP(=O)(c1ccc(N(C)C)cc1)C(O)c1c(Cl)cccc1Cl (stereo not given),83,87.5% (inactive),83% (inactive),97.4% (inactive),90.1% (inactive),0.49% (inactive),89.6,90.1,-1.6% (inactive),-2.58% (inactive)
